Assay outcomes (PubChem BioAssay)
A selection: hits, their analogues and other compounds. The true share with any hit is near 1.3%.
DDE Tn6 FP inh – inhibitors of Tn6 peptide binding to fibrin DD(E), primary screen, biochemical, fluorescence polarization, human fibrin, Tn6 probe; inhibition, % at 8.3 µM; Fibrinogen beta chain (Homo sapiens), P02675; AID 720509, 2013; hit rate 0.21% among 370,000; Fibrin DD(E) TRITC-Tn6 fluorescence polarization displacement;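 active = inhibition above a per-campaign cutoff: mean of compounds within control limits plus 3 SD, cut at about 15% in these data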;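 also: 0% = median of all compound wells on the plate and 100% = blocking peptide control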
TCR CD3 inh – inhibitors of human TCR-CD3 interaction, primary screen, biochemical, fluorescence, TAMRA-labeled TCR probe. T-cell receptor (TCR). inhibition, % at 9.4 µM. hit rate 0.37% among 360,000. AID 651800, 2012; in the data active = inhibition above about 19%;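 also: recombinant mutant TCR 2C K166C tagged with TAMRA read by polarization; 0% = receptor in buffer alone and 100% = receptor with positive control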
ABHD4 inh – ABHD4 inhibitors, primary screen, biochemical, fluorescence polarization, mouse | hit rate 0.54% among 370,000 | AID 720543, 2013 | inhibition, % at 8.92 µM | purified mABHD4, FP-Rh probe fluorescence polarization;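 active = inhibition exceeding the mean over every tested compound plus 3 SD, cut at about 30% in these data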;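 also: 0% = plate median of compound wells and 100% = S159A mutant with DMSO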
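Test system: mABHD4 protein; Read-out basis: % inhibition; Incubation: 45 min + 60 min at 25 °C; Repeats: single replicate; Technique: fluorescence polarization with parallel and perpendicular emission, 525/598 nm; Compound: 8.92 µM, single dose; Benchmarks: full inhibition S159A mutant plus DMSO, zero as sample-well median.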
HTRA1 inh – HTRA1 serine protease inhibitors, primary screen, biochemical, fluorescence polarization, HTS | AID 504803, 2011 | inhibition, % at 5.96 µM | hit rate 0.5% among 340,000 | recombinant HTRA1, FP-rhodamine activity-based probe | Q92743; in the data active = inhibition above about 36%;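 also: 0% = enzyme with DMSO and 100% = wells lacking enzyme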
Target sequence (Q92743 whole entry, looked up): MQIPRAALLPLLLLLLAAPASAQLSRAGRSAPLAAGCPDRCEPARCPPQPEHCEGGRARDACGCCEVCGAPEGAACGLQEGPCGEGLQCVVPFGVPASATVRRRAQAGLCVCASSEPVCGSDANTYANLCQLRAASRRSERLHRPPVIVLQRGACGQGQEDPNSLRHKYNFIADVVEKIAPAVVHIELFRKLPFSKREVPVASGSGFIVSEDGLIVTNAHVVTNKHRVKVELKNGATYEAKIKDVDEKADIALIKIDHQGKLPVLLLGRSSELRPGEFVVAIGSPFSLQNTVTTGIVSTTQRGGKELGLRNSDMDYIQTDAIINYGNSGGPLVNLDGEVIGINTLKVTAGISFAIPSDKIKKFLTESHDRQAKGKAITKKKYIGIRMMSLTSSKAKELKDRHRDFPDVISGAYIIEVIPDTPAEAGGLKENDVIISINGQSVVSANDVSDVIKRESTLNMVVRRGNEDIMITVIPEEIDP
DDE Tn7 FP inh – inhibitors of Tn7 peptide binding to fibrin DD(E), primary screen, biochemical, fluorescence polarization, human fibrin, Tn7 probe; Fibrinogen beta chain (Homo sapiens), P02675; inhibition, % at 8.3 µM; FP displacement of FITC-Tn7 peptide from fibrin DD(E); 0% = median of compound wells per plate; hit rate 0.13% among 370,000;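 active = inhibition above the mean of compounds falling within the control limits plus 3 SD of them, cut at about 14% in these data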;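 also: 0% = plate median of compound wells and 100% = 10 µM Aha-Tn7 peptide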
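Assay system: Human clot-derived fibrin DD(E) complex | Buffer or medium: Tris/NaCl/CaCl2 buffer, pH 7.8 | Repeats: One replicate per compound | Benchmarks: Aha-Tn7 high control | Measure: % inhibition scaled between sample-field median and high-control FP | Schedule: 10 min plus 3 h, room temperature | Signal: Fluorescence polarization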
DDE Tn6 FP ctr – DD(E)-Tn6 binding inhibition, counter-screen; Fibrin DD(E), TRITC-Tn6 fluorescence polarization displacement; 0% = median of compound wells, not DMSO; hit rate 2% among 680; inhibition, % at 8.3 µM; shares compounds with DDE Tn6 FP inh; AID 720621;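 active = inhibition above the mean of test compounds lying between the control limits plus 3 SD of those, cut at about 14% in these data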;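 also: 0% = median of compound wells and 100% = wells with Aha-Tn7 blocking peptide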
Tn6 DDE conf – inhibitors of Tn6 peptide binding to fibrin DD(E), confirmation, biochemical, fluorescence polarization, human fibrin, Tn6 probe; hit rate 10% among 680; shares compounds with DDE Tn6 FP inh; AID 720631, 2013; FP displacement of TRITC-Tn6 peptide from DD(E); 0% = per-plate median of test wells; inhibition, % at 8.3 µM;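 active = inhibition above the mean of compounds lying within the control limits plus 3 SD, cut at about 16% in these data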;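 also: 100% = high control wells holding a competing inhibitor peptide at 10 µM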
The depositor's hits bear a star.

What do the screens show for `COc1ccc(NS(=O)(=O)c2cc([N+](=O)[O-])ccc2N/N=C/c2c(C)[nH]c3ccccc23)cc1`?
DDE Tn6 FP inh: -10; TCR CD3 inh: -6; ABHD4 inh: 12; HTRA1 inh: 18; DDE Tn7 FP inh: 2

What do the screens show for `CCn1c(=S)sc2c(=O)n(-c3ccccc3)c(=S)[nH]c21`?
DDE Tn6 FP inh: 18*; TCR CD3 inh: 6; ABHD4 inh: 0; HTRA1 inh: -21; DDE Tn7 FP inh: 4; DDE Tn6 FP ctr: 8; Tn6 DDE conf: -15

What do the screens show for `O=C(C1COc2ccccc2O1)N1CCN(c2ccc(C(F)(F)F)cn2)CC1` (stereo unspecified)?
DDE Tn6 FP inh: 2; TCR CD3 inh: -5; ABHD4 inh: -6; HTRA1 inh: -3; DDE Tn7 FP inh: -3

How did Cc1ccc(C(=O)NC(Cc2cccc(F)c2)C(=O)O)cc1 (stereo unspecified) do in these assays?
DDE Tn6 FP inh: 5; TCR CD3 inh: 1; ABHD4 inh: -3; HTRA1 inh: -3; DDE Tn7 FP inh: -7

What do the screens show for `O=C(C1CCN(S(=O)(=O)c2ccccc2)CC1)N1CCN(c2ccccc2)CC1`?
DDE Tn6 FP inh: 15*; TCR CD3 inh: 4; ABHD4 inh: 5; HTRA1 inh: -3; DDE Tn7 FP inh: 6; DDE Tn6 FP ctr: -1; Tn6 DDE conf: -1

What do the screens show for `CC1CCN(C(=O)COC(=O)Cc2c[nH]c3ccccc23)CC1`?
DDE Tn6 FP inh: 21*; TCR CD3 inh: -2; ABHD4 inh: 0; HTRA1 inh: 9; DDE Tn7 FP inh: 2; DDE Tn6 FP ctr: 5; Tn6 DDE conf: -6

What do the screens show for `CC(=O)Nc1ccc(CNc2nc3cc(-c4ccsc4)sc3c(=O)n2C)cc1`?
DDE Tn6 FP inh: -1; TCR CD3 inh: 3; ABHD4 inh: -6; DDE Tn7 FP inh: -6

Results for Cc1ccc(C)c(Cn2nnc3c(=O)[nH]c(C4CCN(S(=O)(=O)c5ccc(S(=O)(=O)NC6CC6)cc5)CC4)nc32)c1 ?
DDE Tn6 FP inh: 18*; TCR CD3 inh: 6; ABHD4 inh: -52; HTRA1 inh: -80; DDE Tn7 FP inh: -2; DDE Tn6 FP ctr: 6; Tn6 DDE conf: 6

Results for O=C(Cn1c(=O)[nH]c2ccsc2c1=O)N1CCN(c2ccc(F)cc2)CC1 ?
DDE Tn6 FP inh: 16*; TCR CD3 inh: 3; ABHD4 inh: 2; DDE Tn7 FP inh: 1; DDE Tn6 FP ctr: 2; Tn6 DDE conf: -3

How did O=c1c2cccnc2[nH]c(=S)n1CCCN1CCN(c2ccccc2F)CC1 do in these assays?
DDE Tn6 FP inh: 17*; TCR CD3 inh: 3; ABHD4 inh: 1; HTRA1 inh: -5; DDE Tn7 FP inh: 7; DDE Tn6 FP ctr: 1; Tn6 DDE conf: -1

How did COc1ccccc1N1CCN(S(=O)(=O)CCNC(=O)c2cc(OC)c(OC)c(OC)c2)CC1 do in these assays?
DDE Tn6 FP inh: 5; TCR CD3 inh: -4; ABHD4 inh: 6; HTRA1 inh: 2; DDE Tn7 FP inh: 6

Results for Cc1cc(NS(=O)(=O)c2ccc(Nc3nc(-c4ccc(C)c(C)c4)cs3)cc2)no1 ?
DDE Tn6 FP inh: -2; TCR CD3 inh: -2; ABHD4 inh: 22; HTRA1 inh: -45; DDE Tn7 FP inh: -6

How did CN(C(=O)C12CC3CC(CC(C3)C1)C2)C1(C)CCS(=O)(=O)C1 (stereo unspecified) do in these assays?
DDE Tn6 FP inh: 15*; TCR CD3 inh: -1; ABHD4 inh: 4; HTRA1 inh: -1; DDE Tn7 FP inh: -3; DDE Tn6 FP ctr: 3; Tn6 DDE conf: 0
